Experimental data from ChEMBL document CHEMBL1143201 (Bioorg Med Chem, 2008).
Activity calls are given as the source filed them. No cut-off for these calls is given here.

Legend:
Assay type in all cases: cell-based
[1] = molecular target: T1, Muscarinic acetylcholine receptor M1 (Homo sapiens, UniProt P11229); assay: Displacement of [3H]NMS from human muscarinic M1 receptor expressed in CHO cells in continuous presence of radioligand
T1 sequence (P11229 whole entry): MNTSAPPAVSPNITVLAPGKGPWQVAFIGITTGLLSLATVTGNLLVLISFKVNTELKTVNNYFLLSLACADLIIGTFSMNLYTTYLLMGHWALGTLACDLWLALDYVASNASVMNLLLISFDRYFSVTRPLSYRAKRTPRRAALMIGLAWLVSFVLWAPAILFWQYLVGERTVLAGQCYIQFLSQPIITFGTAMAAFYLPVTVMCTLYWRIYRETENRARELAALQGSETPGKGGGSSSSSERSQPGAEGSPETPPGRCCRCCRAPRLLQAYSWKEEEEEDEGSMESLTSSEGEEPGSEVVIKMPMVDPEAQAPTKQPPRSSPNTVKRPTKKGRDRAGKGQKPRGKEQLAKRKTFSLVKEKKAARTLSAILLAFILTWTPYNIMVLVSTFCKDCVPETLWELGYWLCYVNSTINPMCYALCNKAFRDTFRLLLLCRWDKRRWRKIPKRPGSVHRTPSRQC
In short: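 CHO cells stably expressing human M1 receptor, grown in DMEM with 10% bovine calf serum and geneticin, trypsinized 4 days after subculture and washed into Hepes buffer. Cells incubated 1 h at 37 °C with 0.14–0.20 nM [3H]NMS plus increasing analog concentrations. Atropine defined nonspecific binding. Ended by rapid GF/B filtration and ice-cold saline washes, then scintillation counting; pIC50 reported.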

[2] = molecular target: T2, Muscarinic acetylcholine receptor M1 (Homo sapiens) (UniProt P11229); assay: (§1) Displacement of [3H]NMS from human muscarinic M1 receptor expressed in CHO cells by wash-resistant binding method
T2 sequence (whole entry): T1 sequence (P11229 whole entry)
In short: (§2)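 Human M1-transfected CHO cells in Hepes buffer were preincubated with test ligand. Each wash was a ~50-volume buffer dilution and centrifugation, done three times in all. Washed cells were resuspended, given [3H]NMS, and incubated 1 h at 37 °C. Bound radioactivity was then taken by filtration and scintillation counting; pIC50 derived.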

[3] = molecular target: T1, Muscarinic acetylcholine receptor M1; assay: Displacement of [3H]NMS from human muscarinic M1 receptor expressed in CHO cells at pH 8 by wash-resistant binding method
In short: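 Human M1-transfected CHO cells preincubated with increasing analog concentrations in pH 8.0 buffer. Each wash is ~50 vol buffer dilution then centrifugation, done three times in total. Pellet resuspended in buffer with [3H]NMS for 1 h at 37 °C. Bound radioactivity collected by rapid filtration and scintillation counting. Result expressed as pIC50 of residual inhibition.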

[4] = molecular target: T1, Muscarinic acetylcholine receptor M1; assay: Displacement of [3H]NMS from human muscarinic M1 receptor expressed in CHO cells at pH 8 in continuous presence of radioligand
In short: (§3)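 CHO cells stably transfected with human M1 gene, grown in DMEM with 10% bovine calf serum and geneticin, harvested by mild trypsinization 4 days after subculture, washed in Hepes medium. Buffer acidified to pH 6.0 or set to pH 8.0. Cells incubated 1 h at 37 °C with 0.14–0.20 nM [3H]NMS plus increasing analog concentrations. Nonspecific binding defined with 10 µM atropine. Filtration, saline washes, scintillation counting; pIC50 derived.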

[5] = molecular target: T1, Muscarinic acetylcholine receptor M1; assay: (§4) Displacement of [3H]NMS from human muscarinic M1 receptor expressed in CHO cells at pH 6 by wash-resistant binding method
In short: (§5)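 Washout paradigm run in binding buffer acidified to pH 6.0, on CHO cells stably carrying human M1 receptor. After ligand preincubation, cells went through three rounds of ~50-volume dilution plus centrifugation, then resuspension with [3H]NMS for 1 h at 37 °C. Residual bound label was measured by filtration and scintillation counting; pIC50 derived.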

[6] = molecular target: T1, Muscarinic acetylcholine receptor M1; assay: as §1; in short: as §2
[7] = molecular target: T1, Muscarinic acetylcholine receptor M1; assay: Displacement of [3H]NMS from human muscarinic M1 receptor expressed in CHO cells at pH 6 in continuous presence of radioligand; in short: as §3
[8] = molecular target: T2, Muscarinic acetylcholine receptor M1 (Homo sapiens); assay: as §4; in short: as §5

CN1CCC=C(c2nsnc2OCC(=O)O)C1 was tested, and the IC50 [1] was 617 nM and the Activity [2] was “inactive”.
CN1CCC=C(c2nsnc2OCCCCn2cccc2)C1 was tested, and the IC50 [3] was 12000 nM, the IC50 [4] was 219 nM and the IC50 [5] was 39800 nM. The IC50 [1] was 275 nM, the IC50 [6] was 28800 nM and the IC50 [7] was 407 nM.
In the case of CCCOc1nsnc1C1=CCCN(C)C1, the IC50 [1] is reported as 52.5 nM and the Activity [2] is reported as “inactive”.
CCOC(=O)CCCCOc1nsnc1C1=CCCN(C)C1 was tested, and the IC50 [1] was 58.9 nM and the Activity [2] was “inactive”.
CN1CCC=C(c2nsnc2OCCCCCN)C1 was tested, and the IC50 [1] was 1910 nM and the IC50 [6] was 44700 nM.
With CN1CCC=C(c2nsnc2OCCCCN)C1 the IC50 [1] was 77600 nM and the Activity [2] was “inactive”.
Compound CN1CCC=C(c2nsnc2OCCCCCCN)C1 has an IC50 [1] of 646 nM and an IC50 [6] of 3980 nM.
In the case of CN1CCC=C(c2nsnc2OCCCCn2ccnc2)C1, the IC50 [3] is reported as 53700 nM, the IC50 [4] is reported as 871 nM and the Activity [8] is reported as “inactive”. The IC50 [1] was 871 nM, the IC50 [6] was 52500 nM and the IC50 [7] was 2290 nM.
For CN1CCC=C(c2nsnc2OCCO)C1, the IC50 [1] was 1070 nM and the Activity [2] was “inactive”.
With CN1CCC=C(c2nsnc2OCCCO)C1 the IC50 [1] was 3800 nM and the Activity [2] was “inactive”.
CN1CCC=C(c2nsnc2OCC#Cc2ccccc2)C1 was tested, and the IC50 [1] was 37.2 nM and the IC50 [6] was 2140 nM.
For CN1CCC=C(c2nsnc2OCCCCO)C1, the IC50 [1] was 309 nM and the Activity [2] was “inactive”.
With CNCCCCOc1nsnc1C1=CCCN(C)C1 the IC50 [1] was 7080 nM and the Activity [2] was “inactive”.
In the case of CCOc1nsnc1C1=CCCN(C)C1, the IC50 [1] is reported as 141 nM and the Activity [2] is reported as “inactive”.
In the case of CN1CCC=C(c2nsnc2OCCCN)C1, the IC50 [1] is reported as 162 nM and the IC50 [6] is reported as 14800 nM.
Compound CN1CCC=C(c2nsnc2OCCN)C1 has an IC50 [1] of 1000 nM and an IC50 [6] of 110000 nM.
